Experimental data: ChEMBL document CHEMBL1154674, “Synthesis and evaluation of three 18F-labeled aminophenylbenzothiazoles as amyloid imaging agents” (J Med Chem, 2009)
Values belong to the compound of their own block, whether it stands above or below them.

Legend:
Type in all cases: ADME, organism-based, Macaca mulatta
[1] = Drug level in normal rhesus monkey pons assessed as standard uptake value at 81.2 MBq, iv after 32.5 mins by microPET; conditions: in vivo
[2] = Drug level in normal rhesus monkey parietal cortex assessed as standard uptake value at 81.2 MBq, iv after 3.5 mins by microPET; conditions: in vivo
[3] = Drug level in normal rhesus monkey parietal cortex assessed as standard uptake value at 81.2 MBq, iv after 14 mins by microPET; conditions: in vivo
[4] = Drug level in normal rhesus monkey parietal cortex assessed as standard uptake value at 81.2 MBq, iv after 27.5 mins by microPET; conditions: in vivo
[5] = Drug level in normal rhesus monkey parietal cortex assessed as standard uptake value at 81.2 MBq, iv after 105 mins by microPET; conditions: in vivo, 1.75 h
[6] = Drug level in normal rhesus monkey white matter assessed as standard uptake value at 81.2 MBq, iv after 0.5 mins by microPET; conditions: in vivo
[7] = Drug level in normal rhesus monkey white matter assessed as standard uptake value at 81.2 MBq, iv after 42.5 mins by microPET; conditions: in vivo
[8] = Drug level in normal rhesus monkey thalamus assessed as standard uptake value at 81.2 MBq, iv after 27.5 mins by microPET; conditions: in vivo
[9] = Drug level in normal rhesus monkey frontal cortex assessed as standard uptake value at 81.2 MBq, iv after 52.5 mins by microPET; conditions: in vivo, 0.875 h
[10] = Drug level in normal rhesus monkey cerebellum assessed as standard uptake value at 81.2 MBq, iv after 27.5 mins by microPET; conditions: in vivo
Outline: (§1)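 One normal rhesus monkey, each tracer given iv via the vena saphena (81.2, 96.3 or 109.4 MBq), with 1 day between tracer injections. Dynamic brain μPET over 180 min used frames of 5 × 60 s, 5 × 120 s, 9 × 300 s and 12 × 600 s. Images were reconstructed by filtered back projection with a RAMP filter. Regional time-activity curves were expressed as SUV.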

[11] = Drug level in normal rhesus monkey cerebellum assessed as standard uptake value at 81.2 MBq, iv after 135 mins by microPET; conditions: in vivo, 2.25 h; outline: as §1
[12] = Drug level in normal rhesus monkey frontal cortex assessed as standard uptake value at 81.2 MBq, iv after 2.5 mins by microPET; conditions: in vivo
[13] = Drug level in normal rhesus monkey thalamus assessed as standard uptake value at 96.3 MBq, iv after 22.5 mins by microPET; conditions: in vivo, 0.375 h
[14] = Drug level in normal rhesus monkey thalamus assessed as standard uptake value at 96.3 MBq, iv after 32.5 mins by microPET; conditions: in vivo
[15] = Drug level in normal rhesus monkey thalamus assessed as standard uptake value at 96.3 MBq, iv after 165 mins by microPET; conditions: in vivo, 2.75 h
[16] = Drug level in normal rhesus monkey cerebellum assessed as standard uptake value at 96.3 MBq, iv after 125 mins by microPET; conditions: in vivo; outline: as §1
[17] = Drug level in normal rhesus monkey frontal cortex assessed as standard uptake value at 96.3 MBq, iv after 4.5 mins by microPET; conditions: in vivo, 0.075 h
[18] = Drug level in normal rhesus monkey frontal cortex assessed as standard uptake value at 96.3 MBq, iv after 8 mins by microPET; conditions: in vivo
[19] = Drug level in normal rhesus monkey pons assessed as standard uptake value at 109.4 MBq, iv after 3.5 mins by microPET; conditions: in vivo
[20] = Drug level in normal rhesus monkey pons assessed as standard uptake value at 109.4 MBq, iv after 37.5 mins by microPET; conditions: in vivo, 0.625 h
[21] = Drug level in normal rhesus monkey cerebellum assessed as standard uptake value at 109.4 MBq, iv after 22.5 mins by microPET; conditions: in vivo, 0.375 h
Outline: (§2)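 One normal rhesus monkey received each tracer via the vena saphena, with 1 day between injections. Dynamic μPET ran 180 min for 18F tracers (5×60 s, 5×120 s, 9×300 s, 12×600 s) and 90 min for the 11C tracer (5×60 s, 5×120 s, 9×300 s, 3×600 s). Filtered back-projection reconstruction (RAMP filter) was used. Time-activity curves were drawn to give regional SUV.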

[22] = Drug level in normal rhesus monkey frontal cortex assessed as standard uptake value at 109.4 MBq, iv after 15.5 mins by microPET; conditions: in vivo
[23] = Drug level in normal rhesus monkey thalamus assessed as standard uptake value at 109.4 MBq, iv after 12.5 mins by microPET; conditions: in vivo
[24] = Drug level in normal rhesus monkey thalamus assessed as standard uptake value at 109.4 MBq, iv after 37.5 mins by microPET; conditions: in vivo, 0.625 h
[25] = Drug level in normal rhesus monkey cerebellum assessed as standard uptake value at 109.4 MBq, iv after 9.5 mins by microPET; conditions: in vivo
[26] = Drug level in normal rhesus monkey frontal cortex assessed as standard uptake value at 109.4 MBq, iv after 117 mins by microPET; conditions: in vivo, 1.95 h
[27] = Drug level in normal rhesus monkey cerebellum assessed as standard uptake value at 152.9 MBq, iv after 47.5 mins by microPET; conditions: in vivo; outline: as §2
[28] = Drug level in normal rhesus monkey frontal cortex assessed as standard uptake value at 152.9 MBq, iv after 57.5 mins by microPET; conditions: in vivo
Outline: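 Single normal rhesus monkey; tracer given iv via the vena saphena, 1 day apart from the other tracer injections. Dynamic μPET ran 90 min (5×60 s, 5×120 s, 9×300 s, 3×600 s). Images were reconstructed by filtered back projection with a RAMP filter. Regional time-activity curves were expressed as SUV.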

[29] = Drug level in normal rhesus monkey white matter assessed as standard uptake value at 152.9 MBq, iv after 2.5 mins by microPET; conditions: in vivo
[30] = Drug level in normal rhesus monkey white matter assessed as standard uptake value at 152.9 MBq, iv after 6 mins by microPET; conditions: in vivo, 0.1 h
[31] = Drug level in normal rhesus monkey white matter assessed as standard uptake value at 152.9 MBq, iv after 8 mins by microPET; conditions: in vivo
[32] = Drug level in normal rhesus monkey white matter assessed as standard uptake value at 152.9 MBq, iv after 14 mins by microPET; conditions: in vivo
[33] = Drug level in normal rhesus monkey pons assessed as standard uptake value at 152.9 MBq, iv after 1.5 mins by microPET; conditions: in vivo, 0.025 h
[34] = Drug level in normal rhesus monkey parietal cortex assessed as standard uptake value at 152.9 MBq, iv after 4.5 mins by microPET; conditions: in vivo, 0.075 h
[35] = Drug level in normal rhesus monkey parietal cortex assessed as standard uptake value at 152.9 MBq, iv after 12 mins by microPET; conditions: in vivo, 0.2 h
[36] = Drug level in normal rhesus monkey parietal cortex assessed as standard uptake value at 152.9 MBq, iv after 27.5 mins by microPET; conditions: in vivo
[37] = Drug level in normal rhesus monkey parietal cortex assessed as standard uptake value at 152.9 MBq, iv after 47.5 mins by microPET; conditions: in vivo

- SUV [1]: 5.714
- SUV [2]: 4.897
- SUV [3]: 4.798
- SUV [4]: 4.303
- SUV [5]: 2.784
- SUV [6]: 0.621
- SUV [7]: 3.757
- SUV [8]: 5.4
- SUV [9]: 5.321
- SUV [10]: 2.224
- SUV [11]: 1.594
- SUV [12]: 4.284
Compound: CNc1ccc2nc(-c3ccc([18F])cc3)sc2c1

- SUV [13]: 2.35
- SUV [14]: 2.33
- SUV [15]: 1.86
- SUV [16]: 0.9
- SUV [17]: 1.64
- SUV [18]: 1.98
Compound: CN(C)c1ccc2nc(-c3ccc([18F])cc3)sc2c1

- SUV [19]: 3.33
- SUV [20]: 4.73
- SUV [21]: 4.4
- SUV [22]: 5.08
- SUV [23]: 5.39
- SUV [24]: 5.66
- SUV [25]: 5.44
- SUV [26]: 4.28
Compound: Nc1ccc2nc(-c3ccc([18F])cc3)sc2c1

- SUV [27]: 0.866
- SUV [28]: 0.692
- SUV [29]: 0.752
- SUV [30]: 1.364
- SUV [31]: 1.421
- SUV [32]: 1.428
- SUV [33]: 0.447
- SUV [34]: 1.925
- SUV [35]: 2.062
- SUV [36]: 1.221
- SUV [37]: 0.862
Compound: [11CH3]Nc1ccc(-c2nc3ccc(O)cc3s2)cc1 [PITTSBURGH COMPOUND B]
